# Source: PubChem BioAssay
# In the library only some 1.4% were active in any assay of this set; here they are far more common.
# SR-BI uptake up = SR-BI HDL lipid transfer activation; 320,000 tested, 0.096% active; CHO ldlA[mSR-BI] cells, DiI-HDL uptake fluorescence, 3 h; 100 = double the neutral-control signal; activation, % at 12.5 µM;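 active = mean replicate activation of at least 60% and every replicate at or above 60%; inconclusive = mean or all-replicate condition met, but not both; inactive = mean below 60% and not all replicates reaching 60%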;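 also: 0% = median plate neutral-control signal and 100% = twice that signal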
#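 System: LDL receptor-deficient CHO ldlA cells overexpressing murine SR-BI | Timing: 3 h uptake period with compound, 37 °C | Medium: HEPES-buffered (25 mM, pH 7.4) F12 plus 0.5% BSA | Dosing: Single-point compound dose | Signal: Bottom-read fluorescence, 550/595 nm | Read-out: Retained DiI signal reflecting DiI-HDL uptake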
# PKA-R2B act = activates the human PKA-R2B holoenzyme complex; activation, % at 11.4 µM; AID 504700; 340,000 tested, 0.079% active; PKA-R2B holoenzyme dissociation, Cy5-IP20 fluorescence polarization; R2B truncated from residue 108, S112A mutant; 0% DMSO only, 100% 113 µM cGMP; P22694+P31323;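 active = activation above a cutoff set at the mean over all compounds plus 3 SD, cut at about 18% in these data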;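 also: higher means more holoenzyme dissociation and a rise in polarization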
# PKA-R1A act = PKA-R1A complex activation. P00514+P68181. PKA-R1A dissociation, Cy5-IP20 fluorescence polarization; scaled: DMSO 0%, 113 µM cGMP 100%. activation, % at 11.4 µM. 340,000 tested, 0.083% active;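 active = percent activation above the mean of all tested compounds plus 3 SD, cut at about 19% in these data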;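 also: higher means more PKAc released from R1A so a rise in polarization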
# SR-BI DiI inh = mouse SR-BI HDL lipid transfer inhibition | Q61009 | ldlA[mSR-BI] CHO cells, DiI-HDL uptake fluorescence, 3 h | inhibition, % at 12.5 µM | 320,000 tested, 0.96% active | AID 488896;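 active = mean replicate inhibition of at least 70% and a set share of replicates each scoring 70 or more; inconclusive = meets just one of the two criteria; inactive = fails both criteria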;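 also: 0% = median of neutral control wells and 100% = median of positive control wells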
# Target sequence (Q61009 whole entry, looked up): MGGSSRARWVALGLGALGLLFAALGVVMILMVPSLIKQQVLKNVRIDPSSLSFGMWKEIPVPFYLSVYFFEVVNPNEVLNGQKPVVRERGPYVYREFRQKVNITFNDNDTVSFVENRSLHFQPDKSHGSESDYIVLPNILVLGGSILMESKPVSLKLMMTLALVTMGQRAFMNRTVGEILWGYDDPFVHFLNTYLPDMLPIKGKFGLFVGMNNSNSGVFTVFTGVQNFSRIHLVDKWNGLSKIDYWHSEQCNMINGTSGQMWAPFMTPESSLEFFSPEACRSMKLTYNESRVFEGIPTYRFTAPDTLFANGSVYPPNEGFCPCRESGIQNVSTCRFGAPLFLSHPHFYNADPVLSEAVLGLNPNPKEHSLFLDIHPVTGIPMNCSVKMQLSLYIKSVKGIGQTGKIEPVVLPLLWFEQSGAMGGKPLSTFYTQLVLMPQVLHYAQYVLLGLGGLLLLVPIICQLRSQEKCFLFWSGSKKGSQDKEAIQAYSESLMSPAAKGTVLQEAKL
# Vif imaging = inhibitors of HIV Vif. HEK293T cells, Vif self-association by quenched fluorescence, imaging, 24 h. 340,000 tested, 0.35% active. inhibition, % at 7.49 µM; in the data active = inhibition above about 50%, passing the limit was not always enough; inconclusive = no clear call, values can overlap the other calls; inactive = below about 31%
# Active calls of the source: *; i = inactive; ? = inconclusive; . = no result given; ! = not confirmed by another sample.
SMILES,SR-BI uptake up,PKA-R2B act,PKA-R1A act,SR-BI DiI inh,Vif imaging
COc1ccccc1NC(=O)c1c(Nc2ccccc2F)sc(C(=O)Nc2cccc(Cl)c2)c1N,-74.6,9.0,-0.3,74.6*,0.1
Cc1ccccc1OCC(=O)NC(=S)Nc1ccc(N2CCOCC2)c(Cl)c1,867.0*,-9.5,14.4,i,.
COc1ccc(NCC(=O)N/N=C/c2cc([N+](=O)[O-])ccc2N2CCCC2)cc1,-86.5,.,.,86.5*,0.2
CCOC(=O)c1nn2c(C(F)(F)F)cc(-c3ccc(OC)cc3)nc2c1Br,-103.5,-5.2,-8.2,103.5*,6.1
O=[N+]([O-])c1ccccc1CSc1ccccn1,-3.6,.,.,3.6,-1.7
O=C(CN1CCOCC1)Nc1ccc(OCc2ccccc2)cc1,15.2,1.0,-3.0,-15.2,-23.3
Cc1cccc(C)c1-n1nnnc1SCSc1nnnn1-c1c(C)cccc1C,0.6,0.9,-10.4,-0.6,-3.8
Cc1cc(=O)oc2c(C)c(OCC(=O)N3CCN(C(=O)C4COc5ccccc5O4)CC3)ccc12 (centres undefined),-84.9,-5.6,-6.9,84.9*,-19.5
C[C@H](CO)N1C[C@H](C)[C@H](CN(C)Cc2cccc(C(F)(F)F)c2)OCc2ccccc2-c2c(n(C)c3ccccc23)C1=O,.,4.1,6.0,.,-1.2
COc1cccc(OCC(=O)NNC(=O)c2ccc(-c3ccccc3)cc2)c1,-24.9,-3.3,10.7,24.9,7.2
Cc1c(Cl)cccc1N1C(=O)CC(N(O)c2ccccc2)C1=O (centres undefined),217.9*,8.8,3.0,-217.9,6.9
COC(=O)Cn1c(=NC(=O)c2ccc(OC)cc2)sc2cc(OC)ccc21,-70.9,-10.2,-4.0,70.9*,-4.6
CC(C)(C)NC(=O)CN(CCN1CCOCC1)C(=O)CNS(=O)(=O)c1ccccc1,.,-6.7,3.2,.,-3.2
Cc1ccccc1SCC(=O)NCC1(N2CCCCC2)CCCCC1,.,1.1,3.1,.,31.5
CCOc1ccc(NC(=O)CN(C)C(=O)c2cccnc2Sc2ccc(Cl)cc2)cc1OCC,81.9*,-8.7,-7.3,-81.9,-13.4
CCNc1nc(ON=C(C)C)nc(N(C)C)n1,64.1*,14.3,0.1,-64.1,9.5
O=C(COc1coc(CN2CCN(c3ccccc3F)CC2)cc1=O)NCC1CCCO1 (centres undefined),11.5,5.4,-7.9,-11.5,-0.7
O=C(CN1CCOCC1)OCCCC1CCCCC1,3.8,-8.4,-0.6,-3.8,53.7*
COc1cc(OC)cc(-c2cc3ccc(OC)cc3cn2)c1,-90.3,-8.9,-13.2,90.3*,17.5
Cc1nn2c(-c3cccc(NC(=O)CSc4nc5ccccc5o4)c3)nnc2c2ccccc12,-76.5,-0.4,-21.3,76.5*,11.7
CCN1CCc2c(sc(NC(=S)NC(=O)c3ccc(Cl)cc3)c2C(N)=O)C1,-58.0,-4.0,5.4,58.0,50.8*
O=[N+]([O-])c1cccc(-c2csc(Nc3ccccc3)n2)c1,-87.3,-12.4,-3.9,87.3*,-8.7
CC(=O)N1CCN(c2ccc(NC(=O)c3ccc([N+](=O)[O-])o3)cc2Cl)CC1,.,-8.0,-0.6,.,57.4*
Cc1cc(N/N=C/c2ccc(O)c(C)c2O)nc(-c2ccccc2O)n1,-104.3,-10.1,-5.8,104.3*,-6.0
COc1ccc(-c2cc(C(F)(F)F)n3nc(C(=O)NCCCn4ccnc4)cc3n2)cc1,-63.8,6.9,9.8,63.8,5.4
SMILES,SR-BI uptake up,PKA-R2B act,PKA-R1A act,SR-BI DiI inh,Vif imaging
CCC1CCCCN1C(=O)C1CC(c2cc(Cl)c(OC)cc2OC)=NO1 (centres undefined),-60.1,-3.4,1.5,60.1,3.0
Cc1ccc(COn2c(-c3ccc(Cl)cc3)nc3ccc([N+](=O)[O-])cc32)cc1,-17.6,-17.8,-10.5,17.6,-19.6
CCCCNc1c(-c2ccc(-c3ccc(C(C)=O)cc3)c(OC)c2)nc2cnccn12,-73.5,-12.3,-2.1,73.5*,-2.5
COc1cccc(/C=N\NC(=O)c2ccc(Cn3cc(Br)c([N+](=O)[O-])n3)o2)c1O,-101.0,-1.7,-2.3,101.0*,2.1
C/C(=N\NC(=O)c1ccccc1[N+](=O)[O-])c1c(O)cc(C)oc1=O,9.4,-9.4,-16.7,-9.4,9.3
CCCOc1ccc(C(=O)Nc2ccc3c(c2)OCO3)cc1,0.9,1.7,12.7,-0.9,.
CC1(C)c2[nH]c3ccccc3c2C[C@@H]2C(=O)N(c3cc(F)ccc3F)C(=O)N21,-77.2,6.8,0.1,77.2*,2.7
CC(=O)Nc1ccc(NC(=O)c2cc([N+](=O)[O-])cc([N+](=O)[O-])c2)cc1,-30.3,2.8,-4.0,30.3,0.1
Cc1cccc2cc(C#N)c(SCC(=O)N3CC(=O)Nc4ccccc43)nc12,1.5,-3.0,-0.4,-1.5,61.4*
O=C(COc1ccccc1[N+](=O)[O-])NCCC1=CCCCC1,-21.1,-9.5,-11.1,21.1,4.6
Cc1ccc(C)c(Nc2c([N+](=O)[O-])cc(C(=O)N3CC(=O)Nc4ccccc43)cc2[N+](=O)[O-])c1,-71.7,-3.5,-8.4,?,2.2
COc1ccc(C2(c3ccc(OC)cc3)NC(=O)NC2=O)cc1,-0.1,-3.3,1.5,0.1,1.3
COc1ccc(CNC(=S)Nc2cccc(Cl)c2)cc1,.,.,.,.,53.4*
O=Cc1c(C(=O)O)n(CC(=O)O)c2ccccc12,24.3,1.1,3.9,-24.3,0.5
Cc1sc2ncn(CC(=O)NCCCC(=O)N3CCN(Cc4ccc5c(c4)OCO5)CC3)c(=O)c2c1C,8.5,3.8,3.2,-8.5,-1.8
COc1cc(/C=N/NC(=O)c2cccs2)ccc1OCc1ccccc1,-42.7,10.8,-1.6,42.7,-0.2
O=C1c2ccccc2C(=Nc2ccccc2)C1c1cccc(Br)c1 (centres undefined),-81.3,-3.4,8.0,81.3*,.
O=C(NNC(=O)c1ccc(NC(=O)C2CC2)cc1)c1ccc(F)cc1,5.2,0.9,5.4,-5.2,-8.1
COc1ccc(CNC(=O)Nc2cccc(Cl)c2)cc1,-14.3,-16.5,-3.7,14.3,1.6
COc1ccc(C(C(=O)Nc2ccc(C(C)C)cc2)N(C)C(=O)c2ccc(=O)[nH]c2)cc1 (centres undefined),15.9,.,.,-15.9,5.3
Cc1ccc(OCC(=O)NC2CCS(=O)(=O)C2)c([N+](=O)[O-])n1 (centres undefined),-3.1,0.7,1.0,3.1,3.0
COc1cc(C(=O)NCC(=O)NCCN2C(=O)S/C(=C\c3ccccc3Cl)C2=O)cc(OC)c1OC,-41.2,-14.3,7.6,41.2,-2.2
CCOC(=O)c1sc2nc(C3CC3)cc(-c3ccc(F)cc3)c2c1N,-76.7,-0.7,7.7,76.7*,1.3
OC[C@@H]1CN(Cc2ccc3c(c2)OCO3)C[C@H](n2cnc3c(NC4CC4)ncnc32)O1,.,.,.,.,-8.9
